In ChEMBL document CHEMBL4118191, “Novel oxazolxanthone derivatives as a new type of α-glucosidase inhibitor: synthesis, activities, inhibitory modes and synergetic effect” (Bioorg Med Chem, 2018):
Active and inactive are the calls of the source. No cut-off for these calls is given here.

What was measured:
[1] = Inhibition of Saccharomyces cerevisiae alpha-glucosidase using PNP glycoside as substrate preincubated for 30 mins followed by substrate addition measured after 60 secs by spectrophotometric method
Summary of the method: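 Yeast α-glucosidase was pre-incubated with inhibitor for 30 min at 37 °C before substrate addition. The reaction ran 60 s at 37 °C and was read by absorbance at 400 nm. Five inhibitor concentrations were bracketed around a first-round IC50 estimate, each in triplicate, and mean values were taken.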

Saccharomyces cerevisiae [2] = assay: Competitive inhibition of Saccharomyces cerevisiae alpha-glucosidase at 50 to 60 uM using varying levels of PNP glycoside as substrate preincubated for 30 mins followed by substrate addition measured after 60 secs by Lineweaver-Burk plot analysis
Summary of the method: (§1)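 Mode of inhibition came from Lineweaver–Burk double-reciprocal plots. At each fixed inhibitor concentration, yeast α-glucosidase activity was measured over varying PNP glycoside concentrations. Enzyme–inhibitor mixtures were in 50 mM phosphate buffer, pH 6.8, with 5% v/v DMSO, and were pre-incubated 30 min at 37 °C before substrate addition. The reaction ran 60 s at 37 °C and was read at 400 nm.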

[3] = Solubility of the compound; format: physicochemical
[4] = Non-competitive inhibition of Saccharomyces cerevisiae alpha-glucosidase using varying levels of PNP glycoside as substrate preincubated for 30 mins followed by substrate addition measured after 60 secs by Lineweaver-Burk plot analysis; summary of the method: as §1
Saccharomyces cerevisiae [5] = assay: (§2) Inhibition of Saccharomyces cerevisiae alpha-glucosidase at 2 uM using PNP glycoside as substrate preincubated for 30 mins followed by substrate addition measured after 60 secs by spectrophotometric method relative to control
Summary of the method: (§3)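 Single-point inhibition of yeast α-glucosidase, tested individually and as a 1:1 molar mixture at a fixed total concentration of 2. Inhibitor and enzyme were pre-incubated 30 min at 37 °C, then substrate was added. The reaction ran 60 s at 37 °C with absorbance read at 400 nm. Percent inhibition is relative to control.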

Saccharomyces cerevisiae [6] = assay: as §2, with “Synergistic inhibition” for “Inhibition”, “1:1 molar ratio of compound to 5-methoxy-2-(4-methoxyphenyl)-6H-xantheno [4, 3-d] oxazol-6-one” for “2 uM”; summary of the method: as §3
Saccharomyces cerevisiae [7] = assay: (§4) Synergistic inhibition of Saccharomyces cerevisiae alpha-glucosidase at 1:1 molar ratio of compound to 5-methoxy-2-(4-methoxyphenyl)-6H-xantheno [4, 3-d] oxazol-6-one using PNP glycoside as substrate preincubated for 30 mins followed by substrate addition measured after 60 secs by spectrophotometric method relative to compound alone; summary of the method: as §3
[8] = as §4, with “4:6” for “1:1”, “method” for “method relative to compound alone”
Summary of the method: (§5)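 Yeast α-glucosidase IC50 was determined for the two-inhibitor mixture at a 4:6 molar ratio and for each inhibitor alone. Pre-incubation was 30 min at 37 °C, followed by a 60 s reaction at 37 °C read at 400 nm. Five concentrations were run in triplicate and means taken. Ratios compare single-compound IC50 with mixture IC50.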

Saccharomyces cerevisiae [9] = assay: Ratio of compound alone IC50 to compound IC50 in presence of 5-methoxy-2-(4-methoxyphenyl)-6H-xantheno [4, 3-d] oxazol-6-one for Saccharomyces cerevisiae alpha-glucosidase; summary of the method: as §5
Saccharomyces cerevisiae [10] = assay: as §4, with “5-hydroxy-2-(4-methoxyphenyl)-6H-xantheno” for “5-methoxy-2-(4-methoxyphenyl)-6H-xantheno”, “control” for “compound alone”; summary of the method: as §3
Saccharomyces cerevisiae [11] = assay: as §4, with “5-hydroxy-2-(4-methoxyphenyl)-6H-xantheno” for “5-methoxy-2-(4-methoxyphenyl)-6H-xantheno”; summary of the method: as §3
Saccharomyces cerevisiae [12] = assay: Ratio of IC50 for synergistic inhibition of Saccharomyces cerevisiae alpha-glucosidase assessed as 5-hydroxy-2-(4-methoxyphenyl)-6H-xantheno [4, 3-d] oxazol-6-one IC50 to IC50 for Saccharomyces cerevisiae alpha-glucosidase; summary of the method: as §5

| SMILES | IC50 [1] [µM] | other results |
| --- | --- | --- |
| Cc1nc2c(cc(O)c3c(=O)c4ccccc4oc32)o1 | 64.4 | inhibition (Saccharomyces cerevisiae [2]): Active |
| O=c1c2ccccc2oc2c([N+](=O)[O-])c(O)cc(O)c12 | 286 | – |
| O=c1c2ccccc2oc2cc(O)cc(O)c12 | 186 | – |
| Nc1c(O)cc(O)c2c(=O)c3ccccc3oc12 | 127 | – |
| O=c1c2ccccc2oc2c1c(O)cc1oc(C3CCCCC3)nc12 | 38.5 | – |
| O=c1c2ccccc2oc2c1c(O)cc1oc(-c3ccc([N+](=O)[O-])cc3)nc12 | 24.5 | – |
| Cc1ccc(-c2nc3c(cc(O)c4c(=O)c5ccccc5oc43)o2)cc1 | 19.1 | – |
| O=c1c2ccccc2oc2c1c(O)cc1oc(-c3ccccc3)nc12 | 18.3 | – |
| OC[C@H]1NC[C@H](O)[C@@H](O)[C@@H]1O [DUVOGLUSTAT] | 60.3 | – |
| COc1cc2oc(-c3ccccc3)nc2c2oc3ccccc3c(=O)c12 | 19.6 | solubility [3]: Soluble |
| O=c1c2ccccc2oc2c1c(O)cc1oc(-c3ccc(C(F)(F)F)cc3)nc12 | 26.9 | – |

These reach a lower IC50 [1]. Values come first.

| IC50 [1] [µM] | SMILES | other results |
| --- | --- | --- |
| 9.9 | COc1cc2oc(-c3ccc(Cl)cc3)nc2c2oc3ccccc3c(=O)c12 | solubility [3]: Soluble |
| 6.7 | O=c1c2ccccc2oc2c1c(O)cc1oc(-c3ccc(F)cc3)nc12 | – |
| 6.3 | O=c1c2ccccc2oc2c1c(O)cc1oc(-c3c(F)cc(F)cc3F)nc12 | Ki [4]: 6.8 µM |
| 8.3 | Nc1ccc(-c2nc3c(cc(O)c4c(=O)c5ccccc5oc43)o2)cc1 | – |
| 8.8 | O=c1c2ccccc2oc2c1c(O)cc1oc(-c3ccc(Cl)cc3)nc12 | – |
| 7.3 | O=c1c2ccccc2oc2c1c(O)cc1oc(-c3ccc(O)cc3)nc12 | – |
| 7.1 | COc1ccc(-c2nc3c(cc(O)c4c(=O)c5ccccc5oc43)o2)cc1 | Ki [4]: 5.3 µM; inhibition (Saccharomyces cerevisiae [5]): 21.7%; inhibition (Saccharomyces cerevisiae [6]): 41.9%; fold change (FC) (Saccharomyces cerevisiae [7]): 2; IC50 [8]: 1.9 µM; Ratio IC50 (Saccharomyces cerevisiae [9]): 3.5 |
| 11 | O=c1c2ccccc2oc2c1c(O)cc1oc(-c3ccc(Br)cc3)nc12 | – |
| 8.6 | COc1ccc(-c2nc3c(cc(OC)c4c(=O)c5ccccc5oc43)o2)cc1 | solubility [3]: Soluble; Ki [4]: 7.4 µM; inhibition (Saccharomyces cerevisiae [5]): 20.3%; inhibition (Saccharomyces cerevisiae [10]): 41.9%; fold change (FC) (Saccharomyces cerevisiae [11]): 2; Ratio IC50 (Saccharomyces cerevisiae [12]): 4 |
| 8.9 | O=c1c2ccccc2oc2c1c(O)cc1oc(-c3cccc(F)c3)nc12 | – |
| 8.4 | O=c1c2ccccc2oc2c1c(O)cc1oc(-c3ccccc3F)nc12 | – |
